Data: ChEMBL document CHEMBL1124740, “Design, synthesis, and 5-lipoxygenase-inhibiting properties of 1-thio-substituted butadienes” (J Med Chem, 1990)

Legend:
[1] = target: T1, Polyunsaturated fatty acid 5-lipoxygenase (Rattus norvegicus, UniProt P12527); assay: Inhibition of 5-lipoxygenase in rat RBL-1 cells; assay type: cell-based
T1 sequence (P12527 whole entry): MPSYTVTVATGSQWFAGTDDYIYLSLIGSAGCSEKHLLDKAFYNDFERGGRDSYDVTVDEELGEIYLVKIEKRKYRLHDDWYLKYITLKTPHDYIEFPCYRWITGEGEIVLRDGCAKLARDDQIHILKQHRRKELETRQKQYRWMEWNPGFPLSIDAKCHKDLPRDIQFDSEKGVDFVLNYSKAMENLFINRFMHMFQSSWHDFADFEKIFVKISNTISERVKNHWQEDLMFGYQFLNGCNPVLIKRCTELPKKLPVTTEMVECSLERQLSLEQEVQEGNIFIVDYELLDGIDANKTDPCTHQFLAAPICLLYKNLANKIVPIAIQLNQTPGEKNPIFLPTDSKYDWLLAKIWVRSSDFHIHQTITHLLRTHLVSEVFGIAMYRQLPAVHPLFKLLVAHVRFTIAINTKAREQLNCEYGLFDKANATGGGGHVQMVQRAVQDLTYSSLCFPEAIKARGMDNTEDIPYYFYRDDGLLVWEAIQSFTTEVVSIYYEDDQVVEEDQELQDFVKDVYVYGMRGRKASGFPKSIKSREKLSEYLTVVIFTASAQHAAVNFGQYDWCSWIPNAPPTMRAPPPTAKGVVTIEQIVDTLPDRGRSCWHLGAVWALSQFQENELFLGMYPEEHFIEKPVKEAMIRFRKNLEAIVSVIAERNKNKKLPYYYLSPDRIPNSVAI
Outline: (§1)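 It was preincubated 5 min at 25 °C with compound or vehicle (2% DMSO) in 0.5 mL of 50 mM KH2PO4, 50 µM ATP, pH 7.0, then substrate was added. Inhibition was taken as the ratio of substrate remaining without versus with inhibitor. IC50 was obtained by linear regression of % inhibition against log concentration.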

[2] = Inhibition of 12-HETE mammalian lipoxygenase at a concentration 20 uM; assay type: functional
Outline: (§2)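 Enzyme source was a 100000g supernatant from human polymorphonuclear cells isolated to 95% purity. It was preincubated with or without compound for 10 min at 20 °C in phosphate-buffered saline (pH 8.3) with 0.5 mM MgCl2. The reaction was started with 120 μM arachidonic acid and stopped with citric acid after 5 min. Products were detected by UV at 272 and 232 nm, with PGB2 as internal standard.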

[3] = Inhibition of LTB4 mammalian lipoxygenase at a concentration 20 uM; assay type: functional; outline: as §2
[4] = In vitro methemoglobin Induction at 10e-4 M in lysed human red blood cells; assay type: functional
Outline: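 Human red blood cells were lysed, and conversion of their hemoglobin to methemoglobin was followed spectrophotometrically in vitro.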

[5] = Inhibition of 5-HETE mammalian lipoxygenase at a concentration 20 uM; assay type: functional; outline: as §2
[6] = Inhibition of 15-HETE mammalian lipoxygenase at a concentration 20 uM; assay type: functional; outline: as §2
[7] = target: T2, Polyunsaturated fatty acid 5-lipoxygenase (Rattus norvegicus) (UniProt P12527); assay: Inhibitory activity against 5-lipoxygenase in RBL-1 cells at a concentration 40 uM.; assay type: cell-based
T2 sequence (whole entry): T1 sequence (P12527 whole entry)
Outline: as §1, with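 “Enzyme source was a 100000g supernatant of RBL-1 cells (2.5 × 10^6 cell equivalents). It” for “It”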

Mus musculus [8] = assay: Inhibition of 5-lipoxygenase in vivo by the measurement of LTC4 release after intraperitoneal 15 min pretreatment (45 min challenge) of mice with a dose of 20 mg/kg; assay type: functional; conditions: ip
Mus musculus [9] = species: Mus musculus; assay: In vitro inhibition of zymosan-stimulated release of Leukotriene C4 from intact mouse peritoneal macrophages following 60-min pretreatment/[…]; assay type: functional
Outline: (§3)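 Mouse peritoneal macrophages collected by lavage, isolated by adherence and kept in Dulbecco's modified Eagle medium. Cells were pretreated with compound for 60 min, then challenged with opsonized zymosan. LTC4 in cell-free supernatant was measured by radioimmunoassay 3 h after challenge.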

[10] = target: T2, Polyunsaturated fatty acid 5-lipoxygenase (Rattus norvegicus); assay: Inhibitory activity against 5-lipoxygenase in RBL-1 cells at 40 uM concentration; assay type: cell-based
Outline: as §1, with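 “Enzyme source was a 100000g supernatant of RBL-1 cells (2.5 × 10^6 cell equivalents). It” for “It”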

Mus musculus [11] = species: Mus musculus; assay: In vitro inhibition of zymosan stimulated release of Leukotriene C4 from intact mouse peritoneal macrophages; assay type: functional; outline: as §3
[12] = Potentiation of 15-HETE mammalian lipoxygenase at a concentration 20 uM; assay type: functional; outline: as §2
[13] = target: T2, Polyunsaturated fatty acid 5-lipoxygenase (Rattus norvegicus); assay: Inhibitory activity against 5-lipoxygenase in RBL-1 cells at a concentration 40 uM; assay type: cell-based
Outline: as §1, with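 “Enzyme source was a 100000g supernatant of RBL-1 cells (2.5 × 10^6 cell equivalents). It” for “It”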

With `COc1ccc2c(c1)c(CC(=O)O)c(C)n2C(=O)c1ccc(Cl)cc1` [INDOMETHACIN] the IC50 [1] was over 20 µM.
In the case of `CC1=NN(CCOc2ccc3ccccc3c2)C(=O)C1` [NAFAZATROM], the inhibition [2] is reported as 58%, the inhibition [3] is reported as 65% and the Induction [4] is reported as under 3%. It also gave an inhibition [5] of 68% and an inhibition [6] of 30%.
With `CCCCCCCCC#CC/C=C\C=C\Sc1ccc(C(=O)OC)cc1` the inhibition [7] was 21%.
`CCCCCCCCCCC/C=C\C=C\SCCCC(=O)OC` showed an IC50 [1] of 22 µM, an Induction [4] of under 3% and an inhibition in vivo at 20 mg/kg (Mus musculus [8]) of 10%. For the same compound, the IC50 (Mus musculus [9]) was over 60 µM.
`CCCCCCCC/C=C\C/C=C\C=C\SCCCC(=O)O` showed an IC50 [1] of 7.2 µM.
Work on `NC1=NN(c2cccc(C(F)(F)F)c2)CC1` [BW-755C] yielded an Induction [4] of 17%.
`CC#CC/C=C\C=C\SCCCC(=O)OC` gave an inhibition [10] of 32%.
In the case of `CCCCCCCCC#CC/C=C\C=C\Sc1ccccc1C(=O)OC`, the inhibition [7] is reported as 45%.
Compound `CCCCCCCC/C=C\C/C=C\C=C\SCCCC(=O)OC` has an IC50 (Mus musculus [11]) of 22 µM, an inhibition [2] of 0% and an IC50 [1] of 6.2 µM. For the same compound, the inhibition [3] was 60%, the Induction [4] was under 3% and the inhibition in vivo at 20 mg/kg (Mus musculus [8]) was 80%. For the same compound, the Potentiation [12] was 20% and the inhibition [5] was 58%.
With `CCCCCCCC/C=C\C/C=C\C=C\SCCC(=O)OC` the inhibition [13] was 47%.
